This note sets out measurements from ChEMBL document CHEMBL2331333, “Synthesis, biological evaluation of new oxazolidino-sulfonamides as potential antimicrobial agents” (2013).

Values after ≈ are worked out from the molar mass of the structure shown. Active and inactive are the calls of the source. No cut-off for these calls is given here.

The test system of one assay is Pseudomonas aeruginosa. Briefly: Antibacterial activity against Pseudomonas aeruginosa MTCC 2453 after 24 hrs by agar dilution method. The note with it: MTCC 2453, 24 h. The format is functional.
As a reminder, the MIC is the least concentration at which growth counts as inhibited. A low value points to inhibition by little substance. The molecule `O=C1O[C@@H](CNS(=O)(=O)c2cccc3cccnc23)CN1c1ccc(N2CCOCC2)c(F)c1` displayed an MIC of 6 µg/mL (≈ 12.3 µM).
The molecule `O=C1O[C@@H](CNS(=O)(=O)c2cc(Cl)cc(Cl)c2)CN1c1ccc(N2CCOCC2)c(F)c1` registered an MIC of 40 µg/mL (≈ 79.3 µM).
In the case of `O=C1O[C@@H](CNS(=O)(=O)c2ccc(C(F)(F)F)cc2)CN1c1ccc(N2CCOCC2)c(F)c1`, 8 µg/mL (≈ 15.9 µM) was the least that counted as inhibitory (MIC).
For `CC(C)(C)OC(=O)N1CCN(c2ccc(N3C[C@H](CNS(=O)(=O)c4ccc(C(F)(F)F)cc4)OC3=O)cc2F)CC1`, inhibition of growth (MIC) required 10 µg/mL (≈ 16.6 µM).
Regarding `CC(C)(C)OC(=O)N1CCN(c2ccc(N3C[C@H](CNS(=O)(=O)c4ccc(F)cc4)OC3=O)cc2F)CC1`, the lowest concentration to inhibit growth (MIC) was 20 µg/mL (≈ 36.2 µM).

A further assay deals with Mycobacterium tuberculosis. Briefly: Antibacterial activity against Mycobacterium tuberculosis H37Rv at 32 ug/ml […] by agar dilution method. It counts as functional, organism-based.
Settings: not given
On the technique in general: In agar dilution, organisms are placed on agar that contains the substance at set levels.
Take `O=C1O[C@@H](CNS(=O)(=O)c2cccc3cccnc23)CN1c1ccc(N2CCOCC2)c(F)c1`: the outcome was inactive.
On the same count and under the same terms, under `O=C1O[C@@H](CNS(=O)(=O)c2cc(Cl)cc(Cl)c2)CN1c1ccc(N2CCOCC2)c(F)c1` stands “inactive”; under `O=C1O[C@@H](CNS(=O)(=O)c2ccc(C(F)(F)F)cc2)CN1c1ccc(N2CCOCC2)c(F)c1`, “inactive”.
Turning to `CC(C)(C)OC(=O)N1CCN(c2ccc(N3C[C@H](CNS(=O)(=O)c4ccc(C(F)(F)F)cc4)OC3=O)cc2F)CC1`, the outcome was inactive.
On the same count and under the same terms, under `CC(C)(C)OC(=O)N1CCN(c2ccc(N3C[C@H](CNS(=O)(=O)c4ccc(F)cc4)OC3=O)cc2F)CC1` stands “inactive”.

A further assay has as its system Micrococcus luteus. Kind of assay: Antibacterial activity against Micrococcus luteus MTCC 2470 after 24 hrs by agar dilution method. The format is functional. Conditions: MTCC 2470, 24 h.
`O=C1O[C@@H](CNS(=O)(=O)c2cccc3cccnc23)CN1c1ccc(N2CCOCC2)c(F)c1`: the MIC worked out at 8 µg/mL (≈ 16.4 µM).
In the case of `O=C1O[C@@H](CNS(=O)(=O)c2ccc(C(F)(F)F)cc2)CN1c1ccc(N2CCOCC2)c(F)c1`, the lowest concentration to inhibit growth (MIC) was 8 µg/mL (≈ 15.9 µM).
The molecule `CC(C)(C)OC(=O)N1CCN(c2ccc(N3C[C@H](CNS(=O)(=O)c4ccc(C(F)(F)F)cc4)OC3=O)cc2F)CC1` showed a minimal inhibitory concentration (MIC) of 20 µg/mL (≈ 33.2 µM).
On the same count and under the same terms, under `CC(C)(C)OC(=O)N1CCN(c2ccc(N3C[C@H](CNS(=O)(=O)c4ccc(F)cc4)OC3=O)cc2F)CC1` stands 10 µg/mL (≈ 18.1 µM).

The subject of a further assay is Staphylococcus. Briefly: Antibacterial activity against Staphylococcus MLS-16 MTCC 2940 after 24 hrs by agar dilution method. The format is functional. The note with it: MLS-16 MTCC 2940, 24 h.
`O=C1O[C@@H](CNS(=O)(=O)c2cccc3cccnc23)CN1c1ccc(N2CCOCC2)c(F)c1` yielded an MIC of 10 µg/mL (≈ 20.6 µM).
On the same count and under the same terms, under `O=C1O[C@@H](CNS(=O)(=O)c2cc(Cl)cc(Cl)c2)CN1c1ccc(N2CCOCC2)c(F)c1` stands 8 µg/mL (≈ 15.9 µM).
On the same count and under the same terms, under `O=C1O[C@@H](CNS(=O)(=O)c2ccc(C(F)(F)F)cc2)CN1c1ccc(N2CCOCC2)c(F)c1` stands 10 µg/mL (≈ 19.9 µM); under `CC(C)(C)OC(=O)N1CCN(c2ccc(N3C[C@H](CNS(=O)(=O)c4ccc(C(F)(F)F)cc4)OC3=O)cc2F)CC1`, 10 µg/mL (≈ 16.6 µM); under `CC(C)(C)OC(=O)N1CCN(c2ccc(N3C[C@H](CNS(=O)(=O)c4ccc(F)cc4)OC3=O)cc2F)CC1`, 10 µg/mL (≈ 18.1 µM).

A further assay deals with Bacillus subtilis. Briefly: Antibacterial activity against Bacillus subtilis MTCC 121 after 24 hrs by agar dilution method. The format is functional. The note with it: MTCC 121, 24 h.
As for `O=C1O[C@@H](CNS(=O)(=O)c2cccc3cccnc23)CN1c1ccc(N2CCOCC2)c(F)c1`, the lowest concentration to inhibit growth (MIC) was 8 µg/mL (≈ 16.4 µM).
Still for that read-out and setting: under `O=C1O[C@@H](CNS(=O)(=O)c2cc(Cl)cc(Cl)c2)CN1c1ccc(N2CCOCC2)c(F)c1` stands 8 µg/mL (≈ 15.9 µM); under `O=C1O[C@@H](CNS(=O)(=O)c2ccc(C(F)(F)F)cc2)CN1c1ccc(N2CCOCC2)c(F)c1`, 8 µg/mL (≈ 15.9 µM); under `CC(C)(C)OC(=O)N1CCN(c2ccc(N3C[C@H](CNS(=O)(=O)c4ccc(C(F)(F)F)cc4)OC3=O)cc2F)CC1`, 8 µg/mL (≈ 13.3 µM).
Take `CC(C)(C)OC(=O)N1CCN(c2ccc(N3C[C@H](CNS(=O)(=O)c4ccc(F)cc4)OC3=O)cc2F)CC1`: the lowest concentration to inhibit growth (MIC) was 20 µg/mL (≈ 36.2 µM). This MIC lies about 2.5-fold higher than the previous one.

For another assay, the system named is Staphylococcus aureus. Kind of assay: Antibacterial activity against Staphylococcus aureus MTCC 96 after 24 hrs by agar dilution method. The format is functional. Conditions: MTCC 96, 24 h.
Take `O=C1O[C@@H](CNS(=O)(=O)c2cccc3cccnc23)CN1c1ccc(N2CCOCC2)c(F)c1`: inhibition of growth (MIC) required 10 µg/mL (≈ 20.6 µM).
In turn, `O=C1O[C@@H](CNS(=O)(=O)c2cc(Cl)cc(Cl)c2)CN1c1ccc(N2CCOCC2)c(F)c1` came in with a minimal inhibitory concentration (MIC) of 8 µg/mL (≈ 15.9 µM). The MIC values of the last two molecules are within 1.5-fold of each other.
On the same count and under the same terms, for `O=C1O[C@@H](CNS(=O)(=O)c2ccc(C(F)(F)F)cc2)CN1c1ccc(N2CCOCC2)c(F)c1` the value was 10 µg/mL (≈ 19.9 µM).
As for `CC(C)(C)OC(=O)N1CCN(c2ccc(N3C[C@H](CNS(=O)(=O)c4ccc(C(F)(F)F)cc4)OC3=O)cc2F)CC1`, the minimum inhibitory concentration (MIC) was determined as 10 µg/mL (≈ 16.6 µM).
Still for that read-out and setting: for `CC(C)(C)OC(=O)N1CCN(c2ccc(N3C[C@H](CNS(=O)(=O)c4ccc(F)cc4)OC3=O)cc2F)CC1` the value was 10 µg/mL (≈ 18.1 µM).

The test system of the next assay is Raoultella planticola. Briefly: Antibacterial activity against Klebsiella planticola MTCC 530 at 80 ug/ml after 24 hrs by agar dilution method.
Settings: not given
It counts as functional, organism-based.
Regarding `O=C1O[C@@H](CNS(=O)(=O)c2cccc3cccnc23)CN1c1ccc(N2CCOCC2)c(F)c1`, the outcome was inactive.
With `O=C1O[C@@H](CNS(=O)(=O)c2cc(Cl)cc(Cl)c2)CN1c1ccc(N2CCOCC2)c(F)c1`, the result was inactive.
Still for that read-out and setting: under `O=C1O[C@@H](CNS(=O)(=O)c2ccc(C(F)(F)F)cc2)CN1c1ccc(N2CCOCC2)c(F)c1` stands “inactive”; under `CC(C)(C)OC(=O)N1CCN(c2ccc(N3C[C@H](CNS(=O)(=O)c4ccc(C(F)(F)F)cc4)OC3=O)cc2F)CC1`, “inactive”; under `CC(C)(C)OC(=O)N1CCN(c2ccc(N3C[C@H](CNS(=O)(=O)c4ccc(F)cc4)OC3=O)cc2F)CC1`, “inactive”.

The next assay has as its system Candida albicans. Briefly: Antifungal activity against Candida albicans MTCC 3017 after 48 hrs by agar dilution method. The format is functional. The note with it: MTCC 3017, 48 h. The method in brief:
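Same disk/dilution format as the antibacterial assay, on potato dextrose agar (39 g/L). Compounds were from DMSO stock, loaded at 1 to 80 per disk, in triplicate. Plates were incubated at 28 ± 2 °C for 48 h. MIC was the lowest amount that arrested growth. Equivalent DMSO served as solvent control.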
Molecule `O=C1O[C@@H](CNS(=O)(=O)c2cccc3cccnc23)CN1c1ccc(N2CCOCC2)c(F)c1` showed an MIC of 20 µg/mL (≈ 41.1 µM).
Turning to `O=C1O[C@@H](CNS(=O)(=O)c2cc(Cl)cc(Cl)c2)CN1c1ccc(N2CCOCC2)c(F)c1`, the MIC was found to be 8 µg/mL (≈ 15.9 µM). This MIC is about 2.5-fold lower than that of the molecule before.
Take `O=C1O[C@@H](CNS(=O)(=O)c2ccc(C(F)(F)F)cc2)CN1c1ccc(N2CCOCC2)c(F)c1`: the MIC is 20 µg/mL (≈ 39.7 µM). This MIC lies about 2.5-fold higher than the previous one.
For the molecule `CC(C)(C)OC(=O)N1CCN(c2ccc(N3C[C@H](CNS(=O)(=O)c4ccc(C(F)(F)F)cc4)OC3=O)cc2F)CC1`, the MIC is 20 µg/mL (≈ 33.2 µM).
Still for that read-out and setting: for `CC(C)(C)OC(=O)N1CCN(c2ccc(N3C[C@H](CNS(=O)(=O)c4ccc(F)cc4)OC3=O)cc2F)CC1` the value was 10 µg/mL (≈ 18.1 µM).

A further assay relates to Escherichia coli. Briefly: Antibacterial activity against Escherichia coli MTCC 739 at 80 ug/ml after 24 hrs by agar dilution method.
Settings: not given
It counts as functional, organism-based.
In the case of `O=C1O[C@@H](CNS(=O)(=O)c2cccc3cccnc23)CN1c1ccc(N2CCOCC2)c(F)c1`, the outcome was inactive.
As to `O=C1O[C@@H](CNS(=O)(=O)c2cc(Cl)cc(Cl)c2)CN1c1ccc(N2CCOCC2)c(F)c1`, the result was inactive.
As to `O=C1O[C@@H](CNS(=O)(=O)c2ccc(C(F)(F)F)cc2)CN1c1ccc(N2CCOCC2)c(F)c1`, the outcome was inactive.
The same measure, in the same setting: for `CC(C)(C)OC(=O)N1CCN(c2ccc(N3C[C@H](CNS(=O)(=O)c4ccc(C(F)(F)F)cc4)OC3=O)cc2F)CC1` the value was “inactive”; for `CC(C)(C)OC(=O)N1CCN(c2ccc(N3C[C@H](CNS(=O)(=O)c4ccc(F)cc4)OC3=O)cc2F)CC1`, “inactive”.

In the next assay the test system is Micrococcus luteus. Briefly: Antibacterial activity against Micrococcus luteus MTCC 2470 at 80 ug/ml after 24 hrs by agar dilution method.
Settings: not given
It counts as functional, organism-based.
For the molecule `O=C1O[C@@H](CNS(=O)(=O)c2cc(Cl)cc(Cl)c2)CN1c1ccc(N2CCOCC2)c(F)c1`, the outcome was inactive.
